Source: ChEMBL document CHEMBL1126686 (J Med Chem, 1993)

Assays:
[1] = target: cGMP-specific 3',5'-cyclic phosphodiesterase (Homo sapiens) (UniProt O76074); assay: In vitro inhibition of PDE-V isolated from porcine pulmonary artery at 10 uM.; details: Sus scrofa, target entry is the homologue from another species
Phosphodiesterase 4 [2] = target: T1, Phosphodiesterase 4 (Homo sapiens, UniProt P27815+Q08499+Q07343+Q08493); assay: In vitro inhibition of PDE-IV isolated from guinea pig ventricle at 10 uM.; format: protein assay; details: Cavia porcellus, target entry is the homologue from another species
Phosphodiesterase 3 [3] = target: T2, Phosphodiesterase 3 (Homo sapiens, UniProt Q14432+Q13370); assay: Percentage inhibition against PDE-III (phosphodiesterase III) in guinea pig ventricle at 10 uM; format: protein assay; details: Cavia porcellus, target entry is the homologue from another species
Phosphodiesterase 4 [4] = target: T1, Phosphodiesterase 4; assay: In vitro inhibition of PDE-IV isolated from guinea pig ventricle at 100 uM.; format: protein assay; details: Cavia porcellus, target entry is the homologue from another species
Phosphodiesterase 3 [5] = target: T2, Phosphodiesterase 3; assay: Effective dose against PDE-III for increase in contractility following administration to anaesthetised dogs; details: Canis lupus familiaris; target entry is the homologue from another species
Phosphodiesterase 3 [6] = target: T2, Phosphodiesterase 3; assay: Inhibition of PDE 3 (phosphodiesterase III) from guinea pig ventricle; format: protein assay, Cavia porcellus; details: target entry is the homologue from another species
Outline: (§1)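 PDE III and PDE IV were each prepared from guinea pig ventricle by anion-exchange chromatography. Activity was measured by the boronate column method with 1 μM cAMP as substrate.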

Phosphodiesterase 3 [7] = target: T2, Phosphodiesterase 3; assay: Percent inhibition of PDE 3 (phosphodiesterase III) from guinea pig ventricle at 10 uM (or 100 uM); format: protein assay; details: Cavia porcellus, target entry is the homologue from another species
Phosphodiesterase 3 [8] = target: T2, Phosphodiesterase 3; assay: Relative positive inotropic activity (ED50) and PDE 3 inhibition (IC50); format: protein assay; details: Cavia porcellus
Phosphodiesterase 4 [9] = target: T1, Phosphodiesterase 4; assay: In vitro inhibition of PDE-IV isolated from guinea pig ventricle.; format: protein assay, Cavia porcellus; details: target entry is the homologue from another species; outline: as §1
[10] = system: cGMP-specific 3',5'-cyclic phosphodiesterase (Sus scrofa); assay: In vitro inhibition of PDE-V isolated from porcine pulmonary artery at 100 uM.
Phosphodiesterase 4 [11] = target: T1, Phosphodiesterase 4; assay: In vitro inhibition of PDE-IV isolated from guinea pig ventricle; Not determined.; format: protein assay; details: Cavia porcellus; target entry is the homologue from another species; concentration not given here; outline: as §1

With CC(C)(C)Oc1ccccc1-c1nc2ccc[nH]c-2n1 the inhibition [1] was 29%, the inhibition (Phosphodiesterase 4 [2]) was 0% and the inhibition (Phosphodiesterase 3 [3]) was 0%.
CC(=O)Oc1ccccc1-c1nc2ccc[nH]c-2n1 gave an inhibition (Phosphodiesterase 4 [2]) of 0% and an inhibition (Phosphodiesterase 3 [3]) of 2%.
CCOc1ccccc1-c1nc2ccc[nH]c-2n1 showed an inhibition (Phosphodiesterase 4 [2]) of 23% and an inhibition (Phosphodiesterase 3 [3]) of 15%.
COc1cc([S+](C)[O-])ccc1-c1nc2cnccc2[nH]1 (stereo not given) [ISOMAZOLE] showed an inhibition (Phosphodiesterase 4 [4]) of 2%, an ED50 (Phosphodiesterase 3 [5]) of 0.03 mg/kg and an IC50 (Phosphodiesterase 3 [6]) of 42 µM. The inhibition (Phosphodiesterase 3 [7]) was 23% and the Ratio (Phosphodiesterase 3 [8]) was 1.4.
Compound c1ccc(COc2ccccc2-c2nc3ccc[nH]c-3n2)cc1 has an inhibition (Phosphodiesterase 3 [3]) of 0% and an IC50 (Phosphodiesterase 4 [9]) of 8 µM.
In the case of O=C1CCC(c2ccc(-n3ccnc3)cc2)=NN1, the ED50 (Phosphodiesterase 3 [5]) is reported as 0.05 mg/kg.
CCCCOc1ccccc1-c1nc2ccc[nH]c-2n1 gave an inhibition (Phosphodiesterase 3 [3]) of 0% and an IC50 (Phosphodiesterase 4 [9]) of 6 µM.
For CCCOc1ccccc1-c1cn2cccnc2n1, the inhibition (Phosphodiesterase 4 [2]) was 16% and the inhibition (Phosphodiesterase 3 [3]) was 2%.
COc1cc([S+](C)[O-])ccc1-c1nc2cccnc2[nH]1 (stereo not given) showed an ED50 (Phosphodiesterase 3 [5]) of 0.3 mg/kg and an inhibition (Phosphodiesterase 3 [7]) of 2%.
Cc1[nH]c(=O)c(C#N)cc1-c1ccncc1 gave an ED50 (Phosphodiesterase 3 [5]) of 0.037 mg/kg.
Work on CN(C)CCCOc1ccccc1-c1nc2ccc[nH]c-2n1 yielded an inhibition (Phosphodiesterase 4 [2]) of 7%, an inhibition (Phosphodiesterase 3 [3]) of 8% and an inhibition [10] of 47%.
O=[N+]([O-])c1ccccc1-c1nc2ccc[nH]c-2n1 showed an inhibition [1] of 13%, an inhibition (Phosphodiesterase 4 [2]) of 4% and an inhibition (Phosphodiesterase 3 [3]) of 0%.
In the case of CCCCCOc1ccccc1-c1nc2cc[nH]cc-2n1, the inhibition (Phosphodiesterase 4 [2]) is reported as 50% and the inhibition (Phosphodiesterase 3 [3]) is reported as 20%.
For CCCSc1ccccc1-c1nc2ccc[nH]c-2n1, the inhibition (Phosphodiesterase 4 [2]) was 21% and the inhibition (Phosphodiesterase 3 [3]) was 0%.
COc1ccccc1-c1nc2cc[nH]cc-2n1 was tested, and the inhibition (Phosphodiesterase 4 [2]) was 20% and the inhibition (Phosphodiesterase 3 [3]) was 6%.
In the case of CCCNc1ccccc1-c1nc2ccc[nH]c-2n1, the inhibition (Phosphodiesterase 4 [2]) is reported as 11% and the inhibition (Phosphodiesterase 3 [3]) is reported as 0%.
CCCCCOc1ccccc1-c1nc2ccc[nH]c-2n1 showed an inhibition (Phosphodiesterase 3 [3]) of 0% and an IC50 (Phosphodiesterase 4 [9]) of 6 µM.
c1c[nH]c2nc(-c3ccccc3OC3CCCC3)nc-2c1 was tested, and the inhibition (Phosphodiesterase 3 [3]) was 12% and the IC50 (Phosphodiesterase 4 [9]) was 19 µM.
Compound ClCCCOc1ccccc1-c1nc2ccc[nH]c-2n1 has an inhibition (Phosphodiesterase 3 [3]) of 7% and an IC50 (Phosphodiesterase 4 [9]) of 9 µM.
Compound CNCCCOc1ccccc1-c1nc2ccc[nH]c-2n1 has an inhibition [1] of 12%, an inhibition (Phosphodiesterase 4 [2]) of 5% and an inhibition (Phosphodiesterase 3 [3]) of 0%.
In the case of OCCOc1ccccc1-c1nc2ccc[nH]c-2n1, the inhibition (Phosphodiesterase 4 [2]) is reported as 14% and the inhibition (Phosphodiesterase 3 [3]) is reported as 2%.
For CC1(C)C(=O)Nc2ccc(C3=NNC(=O)CC3)cc21 [INDOLIDAN], the ED50 (Phosphodiesterase 3 [5]) was 0.007 mg/kg, the IC50 (Phosphodiesterase 3 [6]) was 0.08 µM and the Ratio (Phosphodiesterase 3 [8]) was 0.01.
CC(C)COc1ccccc1-c1nc2ccc[nH]c-2n1 showed an IC50 (Phosphodiesterase 4 [9]) of 3 µM.
OCCCOc1ccccc1-c1nc2ccc[nH]c-2n1 gave an inhibition (Phosphodiesterase 4 [2]) of 30% and an inhibition (Phosphodiesterase 3 [3]) of 0%.
With Oc1ccccc1-c1nc2ccc[nH]c-2n1 the inhibition (Phosphodiesterase 4 [2]) was 0% and the inhibition (Phosphodiesterase 3 [3]) was 15%.
Compound CCCOc1ccccc1-c1nc2ccc[nH]c-2n1 has an inhibition (Phosphodiesterase 3 [3]) of 0% and an IC50 (Phosphodiesterase 4 [9]) of 11 µM.
Work on CCCCCCOc1ccccc1-c1nc2ccc[nH]c-2n1 yielded an inhibition (Phosphodiesterase 3 [3]) of 0% and an IC50 (Phosphodiesterase 4 [9]) of 16 µM.
In the case of CCCOc1ccccc1-c1nc2[nH]nnc2c(=O)[nH]1, the inhibition (Phosphodiesterase 4 [2]) is reported as 13% and the inhibition (Phosphodiesterase 3 [3]) is reported as 14%.
COc1ccccc1-c1nc2ccc[nH]c-2n1 showed an inhibition (Phosphodiesterase 3 [3]) of 13% and an inhibition (Phosphodiesterase 4 [11]) of 1%.
c1c[nH]c2nc(-c3ccccc3OCC3CC3)nc-2c1 was tested, and the inhibition (Phosphodiesterase 3 [3]) was 15% and the IC50 (Phosphodiesterase 4 [9]) was 37 µM.
